Experimental findings from ChEMBL document CHEMBL1144050, “Two novel acetogenins, annoglaxin and 27-hydroxybullatacin, from Annona glabra” (J Nat Prod, 1999) are described below.

Values after ≈ are worked out from the molar mass of the structure shown.

The subject of one series is A498. The experiment in a line: Cytotoxicity against human A498 cells after 7 days by MTT assay. In kind it is functional. The following applies: for EC50: Homo sapiens, A498, 168 h, read-out: ED50 (the source's name). The procedure, abridged: (§1)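 Standard 7-day MTT cytotoxicity assay on human tumour lines: A-549 (lung carcinoma), MCF-7 (breast carcinoma), HT-29 (colon adenocarcinoma), A-498 (kidney carcinoma), PC-3 (prostate adenocarcinoma), PACA-2 (pancreatic carcinoma). Adriamycin was run as the positive control standard.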

The next series relates to A549. The experiment in a line: Cytotoxicity against human A549 cells after 7 days by MTT assay. The series is classed as functional. The following applies: A549, 168 h, read-out: ED50 (the source's name). The procedure, abridged: as §1
For orientation: Tetrazolium dyes change colour on reduction, which living cells bring about.

The subject of the next series is PC-3. The experiment in a line: Cytotoxicity against human PC-3 cells after 7 days by MTT assay. In kind it is functional. The following applies: for EC50: Homo sapiens, PC-3, 168 h, read-out: ED50 (the source's name). The method, boiled down: as §1
The nature of series [1]: (§2) Toxicity in brine shrimp. The series is classed as organism-based. The following applies: artemia salina, in vivo.
The test system of a further series is MIA PaCa-2. The experiment in a line: Cytotoxicity against human PACA2 cells after 7 days by MTT assay. The series is classed as functional. The following applies: for EC50: Homo sapiens, MIA PaCa-2, 168 h, read-out: ED50 (the source's name). The method, boiled down: as §1
For a further series, the system named is MCF7. The experiment in a line: Cytotoxicity against human MCF7 cells after 7 days by MTT assay. In kind it is functional. The procedure, abridged:
as §1

A further series concerns HT-29. The experiment in a line: Cytotoxicity against human HT29 cells after 7 days by MTT assay. The series is classed as functional. The following applies: for EC50: Homo sapiens, HT-29, 168 h, read-out: ED50 (the source's name). The method, boiled down: as §1
The next series relates to Artemia salina. The description is as §2. In kind it is organism-based. The following applies: in vivo.

Regarding `CCCCCCCCCC[C@H](O)C[C@@H](O)[C@H]1CC[C@H]([C@H](O)CCC(=O)CCC[C@H](O)CCCCCC2=C[C@H](C)OC2=O)O1` [ANNOGLAXIN], the EC50 worked out at 1.8 µg/mL (≈ 2.95 µM) in the series with A498; 1.1 µg/mL (≈ 1.8 µM) in the series on A549; 0.87 µg/mL (≈ 1.42 µM) in the series with PC-3; 1.6 µg/mL (≈ 2.62 µM) in the series on MIA PaCa-2; 0.18 µg/mL (≈ 0.295 µM) in the series with HT-29. Further, in series [1], the LC50 worked out at 0.29 µg/mL (≈ 0.475 µM). In the series on MCF7, this compound yielded an ED50 of 4.3 ×10⁻⁴ ug/ml.
Consider `COc1cccc2c1C(=O)c1c(O)c3c(c(O)c1C2=O)C[C@@](O)(C(=O)CO)C[C@@H]3O[C@H]1C[C@H](N)[C@H](O)[C@H](C)O1` [DOXORUBICIN], for which the EC50 in the series on A498 is 0.0019 µg/mL (≈ 0.0035 µM); in the series on A549 it was 0.0013 µg/mL (≈ 0.00239 µM); in the series on PC-3, 0.02 µg/mL (≈ 0.0368 µM); with MIA PaCa-2 it was 0.0043 µg/mL (≈ 0.00791 µM); in the series with MCF7 (Homo sapiens, MCF7, 168 h, read-out: ED50 (the source's name)), 0.09 µg/mL (≈ 0.166 µM); in the series with HT-29 it was 0.01 µg/mL (≈ 0.0184 µM).
Regarding `CCCCCCC[C@H](O)CC[C@H](O)[C@H]1CC[C@H]([C@H]2CC[C@H]([C@H](O)CCCCCCCCCC[C@@H](O)CC3=C[C@H](C)OC3=O)O2)O1`, the ED50 in the series with A498 is reported as 3.1 ×10⁻⁸ ug/ml; in the series on PC-3, below 1 ×10⁻⁹ ug/ml; in the series on MIA PaCa-2, below 1 ×10⁻⁹ ug/ml; in the series on MCF7, 7.8 ×10⁻⁴ ug/ml; with HT-29, 1.8 ×10⁻⁵ ug/ml. Moreover, the EC50 in the series on A549 was found to be 0.0021 µg/mL (≈ 0.00329 µM). This compound also displayed an LC50 in the series on Artemia salina of 4.3 ×10⁻² ug/ml.
